The source made the active and inactive calls. The calls are words filed in the database; no cut-off is given here.
What was measured:
NCI-H460 = experiment: Cytotoxicity against human NCI-H460 cells assessed as growth inhibition measured after 48 hrs by SRB assay; format: functional; conditions: NCI-H460, 48 h
Tubulin = Tubulin (Bos taurus, UniProt Q6B856+Q862L2+Q862F3); experiment: Inhibition of bovine brain tubulin polymerization preincubated for 15 mins followed by GTP addition and measured for 20 mins by turbidimetry-based spectrophotometric method
How it was run: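 Mixtures held 10 µM purified bovine brain tubulin, 0.8 M monosodium glutamate pH 6.6, 4% DMSO and varied compound concentrations. These were preincubated 15 min at 30 °C without GTP, then chilled to 0 °C, and GTP was added to 0.4 mM final. Temperature was raised to 30 °C and turbidity followed at 350 nm for 20 min.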

SK-OV-3 = experiment: Cytotoxicity against human SKOV3 cells assessed as growth inhibition measured after 48 hrs by SRB assay; format: functional; conditions: SK-OV-3, 48 h
DU-145 = experiment: Cytotoxicity against human DU145 cells assessed as growth inhibition measured after 48 hrs by SRB assay; format: functional; conditions: DU-145, 48 h
Tubulin (Homo sapiens) [1] = molecular target: T1, Tubulin (Homo sapiens) (UniProt P68371+Q9H4B7+P0DPH7+P68366+Q13509+Q71U36+P04350+Q3ZCM7+P07437+P68363+Q9BQE3+Q6PEY2+Q13885+Q9BVA1+Q9BUF5); experiment: Inhibition of [3H]colchicine binding to tubulin (unknown origin) at 5 uM measured after 10 mins by beckman scintillation counting method relative to control; format: protein-complex assay
How it was run: (§1)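 Each 0.1 mL mix held 1.0 µM tubulin, 5.0 µM [3H]colchicine, 5% DMSO and compound at 1.0 or 5.0 µM. Stabilising components were 1.0 M monosodium glutamate pH 6.6, 0.5 mg/mL BSA, 0.1 M glucose-1-phosphate, 1.0 mM MgCl2 and 1.0 mM GTP. After 10 min at 37 °C, reactions were stopped with ice-cold water and filtered on DEAE-cellulose. Bound label was counted and percent inhibition taken versus no-inhibitor samples, correcting for filter binding without tubulin.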

Tubulin (Homo sapiens) [2] = molecular target: T1, Tubulin (Homo sapiens); experiment: Inhibition of [3H]colchicine binding to tubulin (unknown origin) at 1 uM measured after 10 mins by beckman scintillation counting method relative to control; format: protein-complex assay; how it was run: as §1
[3] = Toxicity in Copenhagen rat xenografted with human PC3 cells harboring DAB2IP-luc at 80 mg/kg, ip measured after 4 to 24 hrs; format: organism-based; conditions: in vivo
[4] = Toxicity in Copenhagen rat xenografted with human PC3 cells harboring DAB2IP-luc at 40 mg/kg, ip measured after 48 hrs; format: organism-based; conditions: in vivo
PC-3 [5] = experiment: (§2) Induction of vascular damage in human PC3 cells harboring DAB2IP-luc xenografted in Copenhagen rat assessed as reduction in light emission at 80 mg/kg, ip measured after 4 to 24 hrs by Bioluminescence imaging analysis; format: functional, organism-based
How it was run: (§3)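 Male Copenhagen rats (about 6 weeks old, 100-120 g) were implanted s.c. in the right thigh with 5 X 10⁵ PC3-DAB2IP-luc cells in 30% Matrigel. Tumors were at least 1 cm in diameter before treatment. Prodrug in saline (25 mg/mL) was given IP, one rat per regimen. Under isoflurane, 120 mg/kg D-luciferin was injected s.c. fresh at baseline, 4 h and 24 h. Tumor ROI light emission was followed over about 30 min.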

PC-3 [6] = experiment: Induction of vascular damage in human PC3 cells harboring DAB2IP-luc xenografted in Copenhagen rat assessed as reduction in light emission at 40 mg/kg, ip measured after 24 to 48 hrs by Bioluminescence imaging analysis; format: functional, organism-based; how it was run: as §3
PC-3 [7] = experiment: Induction of vascular damage in human PC3 cells harboring DAB2IP-luc xenografted in Copenhagen rat assessed as reduction in light emission at 40 mg/kg, ip measured after 4 hrs by Bioluminescence imaging analysis; format: functional, organism-based; how it was run: as §3
PC-3 [8] = experiment: as §2, with “10” for “80”, “ip administered 24 hrs prior to 40 mg/kg, ip dosing for 4 hrs followed by CA4P dosing at 30 mg/kg, ip and” for “ip”, “bioluminescence” for “Bioluminescence”; format: functional, organism-based; how it was run: as §3
PC-3 [9] = experiment: Induction of vascular damage in human PC3 cells harboring DAB2IP-luc xenografted in Copenhagen rat assessed as reduction in light emission at 10 mg/kg, ip administered 6 hrs prior to 40 mg/kg, ip dosing and measured after 24 hrs by bioluminescence imaging analysis; format: functional, organism-based; how it was run: as §3
PC-3 [10] = experiment: Induction of vascular damage in human PC3 cells harboring DAB2IP-luc xenografted in Copenhagen rat assessed as reduction in light emission at 10 mg/kg, ip administered 6 hrs prior to 40 mg/kg, ip dosing and measured after 4 hrs by bioluminescence imaging analysis relative to control; format: functional; parameters: scale not given: the % may be the effect or the level left; how it was run: as §3
PC-3 [11] = experiment: Induction of vascular damage in human PC3 cells harboring DAB2IP-luc xenografted in Copenhagen rat assessed as reduction in light emission at 10 mg/kg, ip measured after 4 to 24 hrs by Bioluminescence imaging analysis; format: functional, organism-based; how it was run: as §3
Tubulin (Homo sapiens) [12] = molecular target: T1, Tubulin (Homo sapiens); experiment: Inhibition of [3H]colchicine binding to tubulin (unknown origin) measured after 10 mins by beckman scintillation counting method relative to control; format: protein-complex assay
How it was run: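 The 0.1 mL mix held 1.0 µM tubulin, 5.0 µM [3H]colchicine, 5% DMSO and compound at 1.0 or 5.0 µM. It also held 1.0 M monosodium glutamate (pH 6.6), 0.5 mg/mL BSA, 0.1 M glucose-1-phosphate, 1.0 mM MgCl2 and 1.0 mM GTP. After 10 min at 37 °C the reaction was stopped on ice, the mix filtered through DEAE-cellulose and counted. Percent inhibition was taken against the no-inhibitor control, corrected for label bound without tubulin.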

Tubulin (Homo sapiens) [13] = molecular target: T1, Tubulin (Homo sapiens); experiment: Inhibition of [3H]colchicine binding to tubulin (unknown origin) at 0.5 uM measured after 10 mins by beckman scintillation counting method relative to control; format: protein-complex assay

COc1ccc2c(c1C#N)CCC=C2c1cc(OC)c(OC)c(OC)c1
GI50 (NCI-H460): 60.5 nM
IC50 (Tubulin): 0.37 µM
GI50 (SK-OV-3): 38.4 nM
GI50 (DU-145): 25.2 nM
inhibition (Tubulin (Homo sapiens) [1]): 73%

COc1ccc(/C=C\c2cc(OC)c(OC)c(OC)c2)cc1OP(=O)(O)O [FOSBRETABULIN DISODIUM]
GI50 (NCI-H460): 1.94 nM
GI50 (SK-OV-3): 1.19 nM
GI50 (DU-145): 3.23 nM

COc1ccc(/C=C\c2cc(OC)c(OC)c(OC)c2)cc1O [COMBRETASTATIN A4]
GI50 (NCI-H460): 2.23 nM
GI50 (SK-OV-3): 4.55 nM
GI50 (DU-145): 3.27 nM

CCOC(=O)c1c(OC)ccc2c1CCCC=C2c1cc(OC)c(OC)c(OC)c1
GI50 (NCI-H460): 353 nM
IC50 (Tubulin): 1 µM
GI50 (SK-OV-3): 299 nM
GI50 (DU-145): 631 nM
inhibition (Tubulin (Homo sapiens) [1]): 47%

COc1ccc2c(c1C=O)CCCC=C2c1cc(OC)c(OC)c(OC)c1
GI50 (NCI-H460): 84.7 nM
IC50 (Tubulin): 3.2 µM
GI50 (SK-OV-3): 57.2 nM
GI50 (DU-145): 40.2 nM
inhibition (Tubulin (Homo sapiens) [1]): 61%

COc1ccc2c(c1O)CCC(NC(C)=O)C=C2c1cc(OC)c(OC)c(OC)c1 (stereo not given)
GI50 (NCI-H460): 334 nM
GI50 (DU-145): 1200 nM
inhibition (Tubulin (Homo sapiens) [1]): 0.4%

COc1cc(C2=CCCCc3c2ccc(OC)c3OCCO)cc(OC)c1OC
GI50 (NCI-H460): 855 nM
IC50 (Tubulin): > 20 µM
GI50 (SK-OV-3): 3220 nM
GI50 (DU-145): 3760 nM

COc1cc(C2CCc3c(ccc(OC)c3OC)C(=O)C2)cc(OC)c1OC (stereo not given)
GI50 (NCI-H460): 2000 nM
IC50 (Tubulin): > 20 µM
GI50 (SK-OV-3): 5770 nM
GI50 (DU-145): 4450 nM
inhibition (Tubulin (Homo sapiens) [1]): 0%

COc1ccc2c(c1C#N)CCCC=C2c1cc(OC)c(OC)c(OC)c1
GI50 (NCI-H460): 434 nM
IC50 (Tubulin): 1.1 µM
GI50 (SK-OV-3): 64.8 nM
GI50 (DU-145): 860 nM
inhibition (Tubulin (Homo sapiens) [1]): 62%

COc1ccc2c(c1C)CCCC(Br)=C2c1cc(OC)c(OC)c(OC)c1
GI50 (NCI-H460): 449 nM
IC50 (Tubulin): 4.9 µM
GI50 (SK-OV-3): 312 nM
GI50 (DU-145): 423 nM
inhibition (Tubulin (Homo sapiens) [2]): 35%

COc1cc(C2=CC=CCc3c2ccc(OC)c3OP(=O)([O-])[O-])cc(OC)c1OC.[Na+].[Na+]
Activity [3]: Non-Toxic
Activity [4]: Non-Toxic
Activity (PC-3 [5]): inactive
Activity (PC-3 [6]): inactive
Activity (PC-3 [7]): Active
Activity (PC-3 [8]): Active
Activity (PC-3 [9]): inactive
Activity (PC-3 [10]): 95%
Activity (PC-3 [11]): inactive
GI50 (NCI-H460): 29.1 nM
IC50 (Tubulin): 16 µM
inhibition (Tubulin (Homo sapiens) [1]): 45%

COc1ccc2c(c1O)CCCCC2(O)c1cc(OC)c(OC)c(OC)c1 (stereo not given)
GI50 (NCI-H460): 173 nM
IC50 (Tubulin): > 20 µM
GI50 (SK-OV-3): 394 nM
GI50 (DU-145): 33 nM

CC(=O)O[C@H]1C(=O)[C@@]2(C)[C@H]([C@H](OC(=O)c3ccccc3)[C@]3(O)C[C@H](OC(=O)[C@H](O)[C@@H](NC(=O)c4ccccc4)c4ccccc4)C(C)=C1C3(C)C)[C@]1(OC(C)=O)CO[C@@H]1C[C@@H]2O [PACLITAXEL]
GI50 (NCI-H460): 1.76 nM
GI50 (SK-OV-3): 1.34 nM
GI50 (DU-145): 1.47 nM
inhibition (Tubulin (Homo sapiens) [12]): inactive

COc1cc(C2=CC(O)CCc3c2ccc(OC)c3OC)cc(OC)c1OC (stereo not given)
GI50 (NCI-H460): 432 nM
IC50 (Tubulin): 3.8 µM
GI50 (SK-OV-3): 263 nM
GI50 (DU-145): 439 nM
inhibition (Tubulin (Homo sapiens) [1]): 28%

COc1ccc2c(c1O)CCCC=C2c1cc(OC)c(OC)c(OC)c1
IC50 (Tubulin): 0.85 µM
inhibition (Tubulin (Homo sapiens) [2]): 73%
inhibition (Tubulin (Homo sapiens) [1]): 95%

COc1ccc2c(c1O)CCCC(Br)=C2c1cc(OC)c(OC)c(OC)c1
GI50 (NCI-H460): 35.3 nM
IC50 (Tubulin): 0.39 µM
GI50 (SK-OV-3): 22.1 nM
GI50 (DU-145): 36.2 nM
inhibition (Tubulin (Homo sapiens) [1]): 88%

COc1cc(C2(O)C=CCCc3c2ccc(OC)c3OC)cc(OC)c1OC (stereo not given)
GI50 (NCI-H460): 70500 nM
IC50 (Tubulin): > 20 µM
GI50 (SK-OV-3): 27200 nM
GI50 (DU-145): 26000 nM
inhibition (Tubulin (Homo sapiens) [1]): 0%

COc1cccc2c1C(=O)c1c(O)c3c(c(O)c1C2=O)C[C@@](O)(C(=O)CO)C[C@@H]3O[C@H]1C[C@H](N)[C@H](O)[C@H](C)O1 [DOXORUBICIN]
GI50 (NCI-H460): 123 nM
GI50 (SK-OV-3): 78.9 nM
GI50 (DU-145): 134 nM

COc1ccc2c(c1O)CCCC(O)C2(O)c1cc(OC)c(OC)c(OC)c1 (stereo not given)
GI50 (NCI-H460): 3860 nM
IC50 (Tubulin): > 20 µM
GI50 (SK-OV-3): 3030 nM
GI50 (DU-145): 4040 nM
inhibition (Tubulin (Homo sapiens) [1]): 0%

COc1ccc2c(c1O)CCCC(=O)C2(O)c1cc(OC)c(OC)c(OC)c1 (stereo not given)
GI50 (NCI-H460): 47.6 nM
IC50 (Tubulin): 1.2 µM
GI50 (SK-OV-3): 31.4 nM
GI50 (DU-145): 141 nM
inhibition (Tubulin (Homo sapiens) [1]): 72%

COc1ccc2c(c1CO)CCCC=C2c1cc(OC)c(OC)c(OC)c1
GI50 (NCI-H460): 62.8 nM
IC50 (Tubulin): 0.63 µM
inhibition (Tubulin (Homo sapiens) [1]): 76%

COCCOCCOc1c(OC)ccc2c1CCCC=C2c1cc(OC)c(OC)c(OC)c1
GI50 (NCI-H460): 1900 nM
IC50 (Tubulin): > 20 µM
GI50 (SK-OV-3): 6520 nM
GI50 (DU-145): 5660 nM

COc1ccc2c(c1O)CC=CC=C2c1cc(OC)c(OC)c(OC)c1
GI50 (NCI-H460): 58.1 nM
IC50 (Tubulin): 0.48 µM
inhibition (Tubulin (Homo sapiens) [13]): 68%
inhibition (Tubulin (Homo sapiens) [1]): 95%

Source: ChEMBL document CHEMBL4350968, “Structure Guided Design, Synthesis, and Biological Evaluation of Novel Benzosuberene Analogues as Inhibitors of Tubulin Polymerization” (J Med Chem, 2019)
